Data reported in article PMC10061536 (ACS Omega, 2023).

How the values were obtained:
[1] = DPPH radical scavenging assay; conditions: for IC50: read-out: IC50 (mM ± SEM), DPPH scavenged by 50%; for percentage antioxidant potential: at tested concentrations, IC50 not calculated
How it was run: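 Radical scavenging of DPPH by the test compound, with ascorbic acid as the reference.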

[2] = target: Bovine serum albumin (BSA)-glucose model (Bos taurus, UniProt P02769); experiment: In vitro anti-glycation assay, BSA-glucose model; assay type: biochemical; conditions: for inhibition at 100 ppm / inhibition at 200 ppm / inhibition at 400 ppm / inhibition at 600 ppm / inhibition at 800 ppm / inhibition at 1000 ppm: read-out: % age antiglycation inhibition
How it was run: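 Glycation is read by measuring the fluorescence of glycated products on a spectrofluorometer.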

[3] = test system: α-amylase; experiment: α-Amylase inhibition assay; assay type: biochemical; conditions: for IC50: read-out: IC50 ± SEM, α-amylase inhibition

Bovine serum albumin (BSA)-glucose model, sequence (P02769 25-607): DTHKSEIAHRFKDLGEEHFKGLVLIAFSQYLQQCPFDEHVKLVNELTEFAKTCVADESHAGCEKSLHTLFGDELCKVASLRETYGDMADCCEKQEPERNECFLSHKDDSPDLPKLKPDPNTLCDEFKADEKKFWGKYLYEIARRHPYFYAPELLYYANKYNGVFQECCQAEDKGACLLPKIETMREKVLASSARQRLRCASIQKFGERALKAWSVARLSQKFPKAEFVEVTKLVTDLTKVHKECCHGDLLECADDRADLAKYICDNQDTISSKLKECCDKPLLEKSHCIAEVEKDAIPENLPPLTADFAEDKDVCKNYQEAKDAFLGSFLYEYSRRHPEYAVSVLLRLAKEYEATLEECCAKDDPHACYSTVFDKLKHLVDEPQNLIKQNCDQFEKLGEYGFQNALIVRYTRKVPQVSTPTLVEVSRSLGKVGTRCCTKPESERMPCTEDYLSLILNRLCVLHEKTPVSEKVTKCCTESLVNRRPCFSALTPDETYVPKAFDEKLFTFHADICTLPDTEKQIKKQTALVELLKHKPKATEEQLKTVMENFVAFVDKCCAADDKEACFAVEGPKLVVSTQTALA

| SMILES | % age antioxidant potential ([1]; 3 mM) | % age antioxidant potential ([1]; 6 mM) | % age antioxidant potential ([1]; 9 mM) | % age antioxidant potential ([1]; 12 mM) | % age antioxidant potential ([1]; 15 mM) | IC50 [1] | inhibition at 100 ppm [2] | inhibition at 200 ppm [2] | inhibition at 400 ppm [2] | inhibition at 600 ppm [2] | inhibition at 800 ppm [2] | inhibition at 1000 ppm [2] | % age α-amylase inhibition ([3]; 1 μM) | % age α-amylase inhibition ([3]; 5 μM) | % age α-amylase inhibition ([3]; 10 μM) | IC50 [3] | percentage antioxidant potential [1] | IC50 [2] |
| --- | --- | --- | --- | --- | --- | --- | --- | --- | --- | --- | --- | --- | --- | --- | --- | --- | --- | --- |
| O=C1O[C@H]([C@@H](O)CO)C(O)=C1O [ascorbic acid, reference compound] | 52.34% | 61.01% | 74.41% | 81.85% | 84.92% | 7.18 ± 0.01 mM |  |  |  |  |  |  |  |  |  |  |  |  |
| Fc1ccc(-c2csc(NN=Cc3cccs3)n2)cc1 [3n, 4-(4-Fluorophenyl)-2-(2-(thiophen-2-ylmethylene)hydrazinyl)thiazole] | 0.00% | 12.72% | 30.39% | 45.47% | 59.36% | 13.86 ± 0.04 mM | 79.3% | 81% | 82.1% | 83% | 85.8% | 87.8% | 51.64% | 64.48% | 71.83% | 5.77 ± 0.05 µM |  |  |
| CC(=NNc1nc(-c2ccc(F)cc2)cs1)c1cccc(Br)c1 [3f, 2-(2-(1-(3-Bromophenyl)ethylidene)hydrazinyl)-4-(4-fluorophenyl)thiazole] | 0.00% | 0.00% | 19.48% | 28.70% | 40.73% |  | 84.1% | 86.7% | 87.3% | 88% | 90.4% | 91.3% | 34.92% | 51.68% | 62.28% | 6.88 ± 0.16 µM | less than 50% |  |
| COc1c(F)cccc1C=NNc1nc(-c2ccc(F)cc2)cs1 [3l, 2-(2-(3-Fluoro-2-methoxybenzylidene)hydrazinyl)-4-(4-fluorophenyl)thiazole] | 0.00% | 15.62% | 32.06% | 46.14% | 65.18% | 12.94 ± 0.01 mM | 79.9% | 81.8% | 83% | 84.6% | 86.2% | 87.1% | 37.06% | 49.08% | 61.72% | 7 ± 0.13 µM |  |  |
| CCOc1ccccc1C=NNc1nc(-c2ccc(F)cc2)cs1 [3j, 2-(2-(2-Ethoxybenzylidene)hydrazinyl)-4-(4-fluorophenyl)thiazole] | 18.18% | 45.90% | 62.07% | 75.45% | 78.51% | 8.33 ± 0.08 mM | 52.3% | 61.5% | 66.5% | 70.3% | 76.2% | 79.2% | 29.58% | 42.23% | 54.03% | 8.07 ± 0.12 µM |  |  |
| CC(=NNc1nc(-c2ccc(F)cc2)cs1)c1ccc(F)cc1 [3g, 4-(4-Fluorophenyl)-2-(2-(1-(4-fluorophenyl)ethylidene)hydrazinyl)thiazole] | 0.00% | 0.00% | 0.00% | 0.00% | 8.45% |  | 24.3% | 34.6% | 48.8% | 54.3% | 66.6% | 74.6% | 38.00% | 49.56% | 62.75% | 6.9 ± 0.23 µM | less than 50% | 1770 µM |
| Fc1ccc(-c2csc(NN=Cc3ccc(C(F)(F)F)cc3)n2)cc1 [3d, 4-(4-Fluorophenyl)-2-(2-(4-(trifluoromethyl)benzylidene)hydrazinyl)thiazole] | 23.48% | 34.45% | 45.32% | 56.39% | 63.78% | 10.68 ± 0.08 mM | 87.4% | 87.9% | 89% | 89.5% | 90.9% | 92.3% | 36.97% | 49.93% | 62.35% | 6.92 ± 0.12 µM |  |  |
| COc1cc(Br)c(C=NNc2nc(-c3ccc(F)cc3)cs2)cc1OC [3a, 2-(2-(2-Bromo-4,5-dimethoxybenzylidene)hydrazinyl)-4-(4-fluorophenyl)thiazole] | 0.00% | 18.82% | 32.72% | 47.58% | 67.95% | 12.39 ± 0.1 mM | 80.9% | 82.1% | 84.8% | 85.9% | 87% | 89.9% | 35.96% | 51.11% | 69.11% | 6.41 ± 0.09 µM |  |  |
| Fc1ccc(-c2csc(NN=Cc3ccccc3C(F)(F)F)n2)cc1 [3k, 4-(4-Fluorophenyl)-2-(2-(2-(trifluoromethyl)benzylidene)hydrazinyl)thiazole] | 0.00% | 14.08% | 21.05% | 30.92% | 48.28% |  | 87.4% | 87.9% | 88.8% | 89.2% | 90% | 91.6% | 47.84% | 57.72% | 70.90% | 6.03 ± 0.04 µM | less than 50% |  |
| C[C@H]1O[C@H](O[C@H]2[C@H](O)[C@@H](O)[C@@H](O[C@H]3[C@H](O)[C@@H](O)C(O)O[C@@H]3CO)O[C@@H]2CO)[C@H](O)[C@@H](O)[C@@H]1N[C@H]1C=C(CO)[C@@H](O)[C@H](O)[C@H]1O (stereo partly shown) [acarbose, reference compound] |  |  |  |  |  |  |  |  |  |  |  |  | 53.42% | 66.81% | 74.77% |  |  |  |
| CSc1ccccc1C=NNc1nc(-c2ccc(F)cc2)cs1 [3o, 4-(4-Fluorophenyl)-2-(2-(2-(methylthio)benzylidene)hydrazinyl)thiazole] | 0.00% | 7.68% | 18.22% | 30.15% | 53.73% | 18 ± 0.27 mM | 83.7% | 84.2% | 85.5% | 86.4% | 88.2% | 89.5% | 33.07% | 43.03% | 57.18% | 7.69 ± 0.18 µM |  |  |
